Experiments:
[1] = folding enthalpy; higher = less favourable; fluorescence melt of hairpins on a sequencing array, two-state fit; conditions: sodium 0.088 M
How it was run: (§1)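 With Cy3 and quencher oligos annealed, library hairpins on a sequenced MiSeq flow cell were imaged for Cy3 fluorescence in 50 mM Na-HEPES pH 8.0, 25 mM NaCl, in 2.5 °C steps up to 60 °C. Melting temperature and folding enthalpy were derived from bootstrapped two-state fits of signals normalised to pre-quench Cy3 and to control constructs. Four replicates were combined by inverse variance, with fitted temperatures raised by 9.35 °C to match UV melts.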

[2] = melting temperature; fluorescence melt of hairpins on a sequencing array, two-state fit, raised by 9.35 °C to match UV melts; conditions: sodium 0.088 M
How it was run: as §1

Row | Sequence | folding enthalpy [1] [kcal/mol] | Tm [2] [°C]
1 | GATCTGCGTCAGATC ((((((...)))))) | -29.4 | 49.6
2 | GATCTGCTCGCAGATC ((((((....)))))) | -47.5 | 62.6
3 | GATCTGCTGCAGATC ((((((...)))))) | -41.4 | 50.4
4 | GATCTGCTTACAGATC ((((((....)))))) | -42.8 | 51.8
5 | GATCTGCTTCAGATC ((((((...)))))) | -36.6 | 48.7
6 | GATCTGCTTCCAGATC ((((((....)))))) | -33.4 | 48.5
7 | GATCTGGAGCAGATC ((((((...)))))) | -28.1 | 45.4
8 | GATCTGGATGCAGATC ((((((....)))))) | -35.5 | 50.8
9 | GATCTGGCAGCAGATC ((((((....)))))) | -41.8 | 51.3
10 | GATCTGGCTCAGATC ((((((...)))))) | -35.5 | 49.1
11 | GATCTGGGAAACTAGATC (((((.(....).))))) | -32.2 | 42.4
12 | GATCTGGGAACAGATC ((((((....)))))) | -39.8 | 54.5
13 | GATCTGGGCCAGATC ((((((...)))))) | -51.8 | 53.2
14 | GATCTGGGTACAGATC ((((((....)))))) | -38.7 | 57.7
15 | GATCTGGTAGCAGATC ((((((....)))))) | -36.6 | 52.2
16 | GATCTGGTCACAGATC ((((((....)))))) | -40.3 | 62.1
17 | GATCTGGTGCCAGATC ((((((....)))))) | -46.6 | 52.2
18 | GATCTGTAAGCAGATC ((((((....)))))) | -49.9 | 51.4
19 | GATCTGTACACAGATC ((((((....)))))) | -37.4 | 54.6
20 | GATCTGTAGTCAGATC ((((((....)))))) | -35.5 | 49.1
21 | GATCTGTCTACAGATC ((((((....)))))) | -47.5 | 54.9
22 | GATCTGTGAACAGATC ((((((....)))))) | -43 | 52.9
23 | GATCTGTGACAGATC ((((((...)))))) | -31.5 | 48.8
24 | GATCTGTGTCAGATC ((((((...)))))) | -34.1 | 50.6

Row | Sequence | folding enthalpy [1] [kcal/mol] | Tm [2] [°C]
25 | GATCTGTTGCAGATC ((((((...)))))) | -36.5 | 48.7
26 | GATCTGTTGTCAGATC ((((((....)))))) | -37.1 | 50.9
27 | GATCTGTTTTCAGATC ((((((....)))))) | -49.9 | 51.4
28 | GATCTTAAATAAGATC ((((((....)))))) | -31.9 | 38.5
29 | GATCTTAACAAGATC ((((((...)))))) | -31.9 | 45.6
30 | GATCTTAAGAAAGATC ((((((....)))))) | -22.1 | 36
31 | GATCTTAAGAAGATC ((((((...)))))) | -25.5 | 40.5
32 | GATCTTACAAAAGATC ((((((....)))))) | -26.4 | 39.6
33 | GATCTTACAAAGATC ((((((...)))))) | -32.2 | 44.4
34 | GATCTTACGTAAGATC ((((((....)))))) | -63 | 48.3
35 | GATCTTACTAAAGATC ((((((....)))))) | -33 | 43
36 | GATCTTAGAAAGATC ((((((...)))))) | -31.3 | 41.5
37 | GATCTTAGAGAAGATC ((((((....)))))) | -21.1 | 37.7
38 | GATCTTAGCAAGATC ((((((...)))))) | -31.9 | 46.2
39 | GATCTTAGCGAAGATC ((((((....)))))) | -31.2 | 43.4
40 | GATCTTAGGGAAGATC ((((((....)))))) | -26.3 | 41.5
41 | GATCTTATAAAAGATC ((((((....)))))) | -25.5 | 40
42 | GATCTTATGTAAGATC ((((((....)))))) | -36.6 | 45.2
43 | GATCTTATTGAAGATC ((((((....)))))) | -31.5 | 41.8
44 | GATCTTCAAAAAGATC ((((((....)))))) | -27.3 | 40.4
45 | GATCTTCAAAAGATC ((((((...)))))) | -19.2 | 41
46 | GATCTTCACCAAGATC ((((((....)))))) | -35.5 | 41.9
47 | GATCTTCATAAAGATC ((((((....)))))) | -35.6 | 43.5
48 | GATCTTCCGAAAGATC ((((((....)))))) | -29.7 | 43.2

Row | Sequence | folding enthalpy [1] [kcal/mol] | Tm [2] [°C]
49 | GATCTTCCGCAAGATC ((((((....)))))) | -35.4 | 42.5
50 | GATCTTCCGTAAGATC ((((((....)))))) | -29.8 | 43.8
51 | GATCTTCCTCAAGATC ((((((....)))))) | -30.1 | 42
52 | GATCTTCGAAAAGATC ((((((....)))))) | -24.9 | 40.5
53 | GATCTTCGCAAAGATC ((((((....)))))) | -28.3 | 45.5
54 | GATCTTCGCAAGATC ((((((...)))))) | -33.7 | 45.4
55 | GATCTTCGTAAAGATC ((((((....)))))) | -40.8 | 44.9
56 | GATCTTCTAGAAGATC ((((((....)))))) | -40.9 | 49.6
57 | GATCTTCTGAAAGATC ((((((....)))))) | -25.4 | 42.1
58 | GATCTTCTGCAAGATC ((((((....)))))) | -22 | 42.9
59 | GATCTTGAGAAAGATC ((((((....)))))) | -32.1 | 45.9
60 | GATCTTGATCAAGATC ((((((....)))))) | -40.9 | 49.7
61 | GATCTTGGAAAGATC ((((((...)))))) | -34.5 | 51.9
62 | GATCTTGGACAAGATC ((((((....)))))) | -41.8 | 50.8
63 | GATCTTGGCTAAGATC ((((((....)))))) | -45.1 | 48.2
64 | GATCTTGGGTAAGATC ((((((....)))))) | -27.6 | 43.2
65 | GATCTTTACAAGATC ((((((...)))))) | -33.2 | 46.4
66 | GATCTTTACCAAGATC ((((((....)))))) | -29.9 | 42
67 | GATCTTTCCAAAGATC ((((((....)))))) | -32.9 | 47.3
68 | GATCTTTCGCAAGATC ((((((....)))))) | -32.4 | 43.5
69 | GATCTTTGAAAAGATC ((((((....)))))) | -29.4 | 42.2
70 | GATCTTTGAGAAGATC ((((((....)))))) | -31.6 | 46
71 | GATCTTTGCAAGATC ((((((...)))))) | -34.7 | 46.4
72 | GATCTTTGGCAAGATC ((((((....)))))) | -29 | 40

Reference: the array DNA melting data of Ke et al. (doi:10.1101/2024.01.08.574731)
